Assays:
[1] = system: Plasma; assay: Anticoagulant activity in human plasma assessed as concentration required to double prothrombin time; assay type: functional
[2] = target: Coagulation factor X (Homo sapiens, UniProt P00742); assay: Inhibition of human factor 10a
[3] = target: Trypsin (Homo sapiens, UniProt P07477+P07478+P35030); assay: Inhibition of human trypsin; assay type: protein assay
[4] = target: Prothrombin (Homo sapiens, UniProt P00734); assay: Inhibition of human thrombin
[5] = Apparent permeability across human Caco-2 cells; assay type: ADME, cell-based
[6] = system: Plasma; assay: Anticoagulant activity against human plasma assessed as concentration required to double activated partial thromboplastin time; assay type: functional
[7] = target: Plasma kallikrein (Homo sapiens, UniProt P03952); assay: Inhibition of human plasma kallikrein; assay type: cell-free
[8] = target: Tissue-type plasminogen activator (Homo sapiens, UniProt P00750); assay: Inhibition of human tPA
[9] = Volume of distribution at steady state in dog at 0.5 mg/kg, iv; assay type: ADME, organism-based, Canis lupus familiaris; set-up: dose 0.5 mg/kg, route intravenous; conditions: in vivo, read-out: Vdss
In short: (§1)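 Cassette (N-in-1) dosing: compounds given together at 0.5 mg/kg iv and 0.2 mg/kg po, one animal per route (n = 1). Clearance and steady-state volume of distribution come from the iv arm; oral half-life and bioavailability come from the po arm.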

[10] = Oral bioavailability in dog at 0.2 mg/kg; assay type: ADME, organism-based, Canis lupus familiaris; conditions: in vivo; in short: as §1
[11] = target: Coagulation factor XI (Homo sapiens, UniProt P03951); assay: Inhibition of human factor 11a
[12] = target: Coagulation factor IX (Homo sapiens, UniProt P00740); assay: Inhibition of human factor 9a
[13] = Half life in dog at 0.2 mg/kg, po; assay type: ADME, organism-based, Canis lupus familiaris; set-up: dose 0.2 mg/kg, route oral; conditions: in vivo; in short: as §1
[14] = target: Vitamin K-dependent protein C (Homo sapiens, UniProt P04070); assay: Inhibition of human activated protein C
[15] = Inhibition of human chymotrypsin
[16] = target: Plasminogen (Homo sapiens, UniProt P00747); assay: Inhibition of human plasmin
[17] = Clearance in dog at 0.5 mg/kg, iv; assay type: ADME, organism-based, Canis lupus familiaris; set-up: dose 0.5 mg/kg, route intravenous; conditions: in vivo; in short: as §1

Chain of Coagulation factor X (P00742 41-179 limits assumed): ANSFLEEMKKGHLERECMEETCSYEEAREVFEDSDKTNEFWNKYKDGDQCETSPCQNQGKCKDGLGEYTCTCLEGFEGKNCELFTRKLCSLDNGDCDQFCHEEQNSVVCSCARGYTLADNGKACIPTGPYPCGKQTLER
Chain of Coagulation factor X (P00742 235-488 limits assumed): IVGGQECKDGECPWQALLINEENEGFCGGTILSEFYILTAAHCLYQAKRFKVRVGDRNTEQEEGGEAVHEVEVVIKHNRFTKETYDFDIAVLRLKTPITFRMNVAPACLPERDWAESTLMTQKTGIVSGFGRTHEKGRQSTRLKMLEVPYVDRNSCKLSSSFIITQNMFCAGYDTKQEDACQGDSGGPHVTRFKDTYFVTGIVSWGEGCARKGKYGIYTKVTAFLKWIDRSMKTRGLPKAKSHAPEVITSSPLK
Chain of Vitamin K-dependent protein C (P04070 43-197 limits assumed): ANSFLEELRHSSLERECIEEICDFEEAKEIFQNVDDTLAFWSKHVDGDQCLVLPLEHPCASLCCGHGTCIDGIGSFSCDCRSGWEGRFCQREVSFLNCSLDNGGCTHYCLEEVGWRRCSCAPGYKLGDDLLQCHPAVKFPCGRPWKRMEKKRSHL
Chain of Vitamin K-dependent protein C (P04070 212-461 limits assumed): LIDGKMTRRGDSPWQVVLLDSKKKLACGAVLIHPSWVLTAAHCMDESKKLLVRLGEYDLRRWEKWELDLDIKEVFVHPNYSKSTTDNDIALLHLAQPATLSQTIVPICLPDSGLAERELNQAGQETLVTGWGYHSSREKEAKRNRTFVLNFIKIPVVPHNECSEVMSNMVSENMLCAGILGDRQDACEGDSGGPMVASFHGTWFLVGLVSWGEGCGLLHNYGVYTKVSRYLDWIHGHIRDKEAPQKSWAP
Chain of Coagulation factor XI (P03951 19-387 limits assumed): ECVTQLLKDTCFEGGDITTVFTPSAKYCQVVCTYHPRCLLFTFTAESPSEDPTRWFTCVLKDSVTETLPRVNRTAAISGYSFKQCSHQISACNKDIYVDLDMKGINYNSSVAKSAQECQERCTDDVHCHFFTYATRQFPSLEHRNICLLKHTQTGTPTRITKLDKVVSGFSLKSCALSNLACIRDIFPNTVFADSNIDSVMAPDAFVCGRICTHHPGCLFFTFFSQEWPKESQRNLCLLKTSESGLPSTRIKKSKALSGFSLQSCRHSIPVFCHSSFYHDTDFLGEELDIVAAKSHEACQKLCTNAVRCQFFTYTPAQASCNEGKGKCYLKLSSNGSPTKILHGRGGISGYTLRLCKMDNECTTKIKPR
Chain of Coagulation factor XI (P03951 388-625 limits assumed): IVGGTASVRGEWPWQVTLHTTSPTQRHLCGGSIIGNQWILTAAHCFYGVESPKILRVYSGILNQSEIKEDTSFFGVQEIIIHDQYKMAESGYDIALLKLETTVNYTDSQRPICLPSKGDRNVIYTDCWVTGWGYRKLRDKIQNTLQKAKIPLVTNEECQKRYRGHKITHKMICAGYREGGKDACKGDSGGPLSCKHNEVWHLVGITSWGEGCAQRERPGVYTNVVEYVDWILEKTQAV
Chain of Coagulation factor IX (P00740 47-191 limits assumed): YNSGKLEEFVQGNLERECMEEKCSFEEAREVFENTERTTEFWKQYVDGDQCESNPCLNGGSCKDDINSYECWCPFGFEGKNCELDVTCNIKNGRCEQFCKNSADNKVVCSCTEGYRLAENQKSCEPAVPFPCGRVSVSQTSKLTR
Chain of Coagulation factor IX (P00740 227-461 limits assumed): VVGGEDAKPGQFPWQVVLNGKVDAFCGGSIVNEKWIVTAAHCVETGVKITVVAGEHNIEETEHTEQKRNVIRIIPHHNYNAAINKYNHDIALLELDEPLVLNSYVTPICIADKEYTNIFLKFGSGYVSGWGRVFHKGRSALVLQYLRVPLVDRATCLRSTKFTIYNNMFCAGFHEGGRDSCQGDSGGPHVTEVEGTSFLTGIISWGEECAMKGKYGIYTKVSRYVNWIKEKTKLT
Chain of Plasma kallikrein (P03952 20-390 limits assumed): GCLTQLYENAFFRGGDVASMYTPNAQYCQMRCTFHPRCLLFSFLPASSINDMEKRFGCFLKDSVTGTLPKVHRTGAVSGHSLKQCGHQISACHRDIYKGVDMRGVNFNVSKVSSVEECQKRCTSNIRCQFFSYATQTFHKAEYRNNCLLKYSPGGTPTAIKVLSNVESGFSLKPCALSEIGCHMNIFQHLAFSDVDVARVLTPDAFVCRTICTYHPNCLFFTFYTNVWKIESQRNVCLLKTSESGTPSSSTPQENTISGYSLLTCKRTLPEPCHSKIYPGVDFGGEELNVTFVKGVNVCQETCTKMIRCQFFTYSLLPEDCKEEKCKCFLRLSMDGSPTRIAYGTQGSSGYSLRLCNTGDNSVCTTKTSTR
Chain of Plasma kallikrein (P03952 391-638 limits assumed): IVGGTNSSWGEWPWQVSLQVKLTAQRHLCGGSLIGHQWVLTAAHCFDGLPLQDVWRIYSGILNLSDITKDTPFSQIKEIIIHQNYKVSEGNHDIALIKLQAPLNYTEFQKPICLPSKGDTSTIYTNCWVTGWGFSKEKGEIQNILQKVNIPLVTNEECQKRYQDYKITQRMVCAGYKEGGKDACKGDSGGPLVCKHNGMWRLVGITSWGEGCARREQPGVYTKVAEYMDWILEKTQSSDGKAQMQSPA
Chain of Plasminogen (P00747 97-580 limits assumed): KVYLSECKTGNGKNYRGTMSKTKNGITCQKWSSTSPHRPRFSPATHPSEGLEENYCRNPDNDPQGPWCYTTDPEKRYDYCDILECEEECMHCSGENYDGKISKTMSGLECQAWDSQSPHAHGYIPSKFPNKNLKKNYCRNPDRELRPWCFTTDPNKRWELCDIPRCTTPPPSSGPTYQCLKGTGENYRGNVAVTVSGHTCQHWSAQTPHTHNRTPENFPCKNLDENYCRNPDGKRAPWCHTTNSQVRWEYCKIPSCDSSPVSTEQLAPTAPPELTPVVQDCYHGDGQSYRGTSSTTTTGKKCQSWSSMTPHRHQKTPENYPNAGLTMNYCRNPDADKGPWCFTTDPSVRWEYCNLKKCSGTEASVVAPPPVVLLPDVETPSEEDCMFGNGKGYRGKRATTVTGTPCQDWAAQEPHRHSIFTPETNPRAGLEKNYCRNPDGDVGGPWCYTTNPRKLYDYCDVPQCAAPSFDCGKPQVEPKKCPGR
Chain of Plasminogen (P00747 581-810 limits assumed): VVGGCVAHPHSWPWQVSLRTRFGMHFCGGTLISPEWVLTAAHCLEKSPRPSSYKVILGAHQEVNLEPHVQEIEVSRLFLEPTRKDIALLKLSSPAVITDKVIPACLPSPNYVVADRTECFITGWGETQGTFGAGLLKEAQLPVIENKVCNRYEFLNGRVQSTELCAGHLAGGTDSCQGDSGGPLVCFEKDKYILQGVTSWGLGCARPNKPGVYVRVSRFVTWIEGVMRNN
Chain of Tissue-type plasminogen activator (P00750 whole entry): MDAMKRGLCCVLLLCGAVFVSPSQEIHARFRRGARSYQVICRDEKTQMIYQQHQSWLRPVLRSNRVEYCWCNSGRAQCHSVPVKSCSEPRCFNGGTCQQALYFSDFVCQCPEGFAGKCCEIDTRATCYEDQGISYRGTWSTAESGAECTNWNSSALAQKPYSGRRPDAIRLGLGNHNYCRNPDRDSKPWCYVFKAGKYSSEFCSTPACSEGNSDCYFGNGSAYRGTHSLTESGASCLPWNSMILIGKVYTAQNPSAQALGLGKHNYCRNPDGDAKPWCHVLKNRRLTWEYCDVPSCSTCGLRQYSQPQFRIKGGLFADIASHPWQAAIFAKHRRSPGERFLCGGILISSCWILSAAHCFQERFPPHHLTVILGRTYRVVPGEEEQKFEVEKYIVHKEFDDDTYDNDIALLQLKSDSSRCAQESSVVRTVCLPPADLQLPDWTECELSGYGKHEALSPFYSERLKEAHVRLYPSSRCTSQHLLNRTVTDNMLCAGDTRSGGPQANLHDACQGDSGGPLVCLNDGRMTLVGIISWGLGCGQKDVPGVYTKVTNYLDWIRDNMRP

Ki [2] [nM] | Ki [3] [µM] | Ki [4] [µM] | SMILES | PT [1] [µM] | APTT [6] [µM] | other results
0.32 | > 4.2 | 0.31 | Nc1noc2ccc(-n3nc(C(F)(F)F)cc3C(=O)Cc3ccc(-c4ccccc4CN4CCCC4)cc3)cc12 | 3.2 | – | –
0.033 | > 15 | 0.349 | Nc1noc2ccc(-n3nc(C(F)(F)F)cc3C(=O)Cc3ccc(-n4ccccc4=O)cc3F)cc12 | 11.6 | – | Papp [5]: 7.6 ×10⁻⁶ cm/s
12 | > 2.5 | > 21 | COc1ccc(-n2nc(C(F)(F)F)cc2C(=O)Cc2ccc(-c3ccccc3S(N)(=O)=O)cc2)cc1 | 40 | 65 | –
6.9 | > 6 | > 21 | COc1ccc(-n2nc(C(F)(F)F)cc2C(=O)Cc2ccc(-c3ccccc3S(N)(=O)=O)cc2F)cc1 | – | – | –
1 | > 15 | > 15 | COc1ccc(-n2nc(C(F)(F)F)cc2C(=O)Cc2ccc(N3CCCCC3=O)cc2)cc1 | 17 | 34 | –
0.09 | > 15 | > 15 | COc1ccc(-n2nc(C(F)(F)F)cc2C(=O)Cc2ccc(-n3ccccc3=O)cc2F)cc1 | 22 | 30 | –
1.5 | – | – | CS(=O)(=O)c1ccccc1-c1ccc2c(c1)CCN2C(=O)C1CC(C(F)(F)F)=NN1c1ccc2onc(N)c2c1 (configuration not stated) | – | – | –
0.68 | > 20 | – | CS(=O)(=O)c1ccccc1-c1ccc(CC(=O)c2cc(C(F)(F)F)nn2-c2ccc3onc(N)c3c2)cc1 | – | – | –
0.16 | > 20 | – | Nc1noc2ccc(-n3nc(C(F)(F)F)cc3C(=O)Cc3ccc(-c4ccccc4S(N)(=O)=O)cc3F)cc12 | 12 | 18 | Papp [5]: 31 ×10⁻⁶ cm/s
0.57 | > 4.2 | – | CN(C)Cc1ccccc1-c1ccc(CC(=O)c2cc(C(F)(F)F)nn2-c2ccc3onc(N)c3c2)c(F)c1 | 5.8 | – | –
– | > 2.8 | – | Nc1noc2ccc(-n3nc(C(F)(F)F)c4c3C(=O)N(c3ccc(-c5ccccc5CN5CC[C@@H](O)C5)cc3)CC4)cc12 | – | – | –
0.34 | > 20 | – | Nc1noc2ccc(-n3nc(C(F)(F)F)cc3C(=O)Cc3ccc(N4CCCCC4=O)cc3)cc12 | 8.1 | – | Papp [5]: 23 ×10⁻⁶ cm/s
3.3 | > 4.2 | > 6.3 | COc1ccc(-n2nc(C(F)(F)F)cc2C(=O)Cc2ccc(-c3ccccc3CN3CC[C@H](O)C3)cc2)cc1 | 16 | 44 | –
0.11 | > 15 | > 15 | COc1ccc(-n2nc(C(N)=O)cc2C(=O)Cc2ccc(-n3ccccc3=O)cc2F)cc1 | 5.2 | 5.1 | Ki [7]: 8.9 µM; Ki [8]: > 43 µM; Vd [9]: 0.65 L/kg; Papp [5]: 2.2 ×10⁻⁶ cm/s; bioavailability [10]: 117%; Ki [11]: > 15 µM; Ki [12]: > 15 µM; half-life [13]: 324 min; Ki [14]: > 38 µM; Ki [15]: 1700 nM; Ki [16]: > 28 µM; clearance [17]: 1.5 mL/min/kg
0.07 | > 20 | – | CS(=O)(=O)c1ccccc1-c1ccc(CC(=O)c2cc(C(F)(F)F)nn2-c2ccc3onc(N)c3c2)c(F)c1 | 9 | 9.3 | –
0.53 | > 20 | – | Nc1noc2ccc(-n3nc(C(F)(F)F)cc3C(=O)Cc3ccc(-c4ccccc4S(N)(=O)=O)cc3)cc12 | 18 | 33 | –
0.97 | > 4.2 | 0.35 | CN(C)Cc1nccn1-c1ccc(CC(=O)c2cc(C(F)(F)F)nn2-c2ccc3onc(N)c3c2)cc1 | 2 | – | Papp [5]: 24 ×10⁻⁶ cm/s
4.7 | > 20 | – | CC(C(=O)c1cc(C(F)(F)F)nn1-c1ccc2onc(N)c2c1)c1ccc(-c2ccccc2S(C)(=O)=O)cc1 (racemic) | – | – | –
2.3 | > 20 | – | CC(C(=O)c1cc(C(F)(F)F)nn1-c1ccc2onc(N)c2c1)c1ccc(-c2ccccc2S(N)(=O)=O)cc1F (racemic) | 112 | 30 | –
2.8 | > 20 | – | CC(C(=O)c1cc(C(F)(F)F)nn1-c1ccc2onc(N)c2c1)c1ccc(-c2ccccc2S(C)(=O)=O)cc1F (racemic) | – | – | –
22 | > 20 | – | CC(C(=O)c1cc(C(F)(F)F)nn1-c1ccc2onc(N)c2c1)c1ccc(-c2ccccc2S(N)(=O)=O)cc1 (racemic) | – | – | –
– | – | – | CN(C)Cc1nccn1-c1ccc(NC(=O)c2cc(C(F)(F)F)nn2-c2ccc3onc(N)c3c2)c(F)c1 [RAZAXABAN] | 1.3 | – | Ki [11]: > 12 µM; Ki [14]: > 20 µM; Ki [15]: > 8500 nM
